Measurements from ChEMBL document CHEMBL1137900, “Quinazolinone fungal efflux pump inhibitors. Part 2: In vitro structure-activity relationships of (N-methyl-piperazinyl)-containing derivatives” (Bioorg Med Chem Lett, 2004).
Converted amounts (≈) assume the structure as drawn.

How the values were obtained:
[1] = tested on: Nakaseomyces glabratus; assay: In vitro minimum potentiation concentration to achieve an 8-fold reduction in fluconazole MIC against Candida glabrata strain YEM19 (overexpressing both CgDR1 and CgDR2); assay type: functional
In short: (§1)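 Checkerboard assay in RPMI 1640 following the NCCLS M27-A broth dilution method. Fluconazole MIC was measured with and without varying concentrations of efflux pump inhibitor. MPC8 is the lowest inhibitor concentration giving an 8-fold reduction in fluconazole MIC. Some analogues were tested only in an abbreviated format: inhibitor concentration varied at fixed fluconazole of 1/8 and 1/32 MIC.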

[2] = tested on: Candida albicans; assay: In vitro minimum potentiation concentration to achieve an 8-fold reduction in fluconazole MIC against Candida albicans strain YEM15 (overexpressing both CDR1 and CDR2); assay type: functional; in short: as §1
[3] = tested on: Nakaseomyces glabratus; assay: In vitro concentration to inhibit Candida glabrata CgCDR2 transporter gene over-expressed in Saccharomyces cerevisiae strain Y218; assay type: functional, organism-based
In short: (§2)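 Yeast strains over-expressing single pumps, inoculum 10^4 cells, incubated at 30 °C in YPD. Inhibitor concentration was varied against one fixed fluconazole concentration. That concentration was the geometric mean of the test strain's fluconazole MIC and that of the parent pump-deleted strain; for YEM172 it was 8 µg/ml.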

[4] = tested on: Nakaseomyces glabratus; assay: In vitro concentration to inhibit Candida glabrata CgCDR1 transporter gene over-expressed in Saccharomyces cerevisiae strain Y170; assay type: functional, organism-based; in short: as §2
[5] = tested on: Candida albicans; assay: In vitro concentration to inhibit Candida albicans CDR1 transporter gene over-expressed in Saccharomyces cerevisiae strain YEM172; assay type: functional, organism-based; in short: as §2
[6] = tested on: Candida albicans; assay: In vitro concentration to inhibit Candida albicans CDR2 transporter gene over-expressed in Saccharomyces cerevisiae strain YEM171; assay type: functional, organism-based; in short: as §2
[7] = tested on: Candida albicans; assay: In vitro minimum inhibitory concentration against Candida albicans; assay type: functional
In short: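 C. albicans YEM15 (over-expresses CDR1 and CDR2) tested by broth dilution in RPMI 1640 following NCCLS reference method M27-A. The compound was tested alone, without fluconazole, across a range of concentrations, and the MIC was read as intrinsic antifungal activity.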

[8] = tested on: Saccharomyces cerevisiae; assay: In vitro concentration required to inhibit 80% growth of Saccharomyces cerevisiae strain Y218 (CgCDR2 over-expressed) after 48 h; assay type: functional
[9] = tested on: Candida albicans; assay: In vitro concentration required against Candida albicans strain YEM 15; assay type: functional
[10] = tested on: Saccharomyces cerevisiae; assay: In vitro concentration required to inhibit 80% growth of Saccharomyces cerevisiae strain YEM139 (PDR5 deleted) after 48 h; assay type: functional
[11] = tested on: Saccharomyces cerevisiae; assay: In vitro concentration required to inhibit 80% growth of Saccharomyces cerevisiae strain Y170 (CgCDR1 over-expressed) after 48 h; assay type: functional
[12] = tested on: Saccharomyces cerevisiae; assay: In vitro concentration required to inhibit 80% growth of Saccharomyces cerevisiae strain YEM171 (CDR2 over-expressed) after 48 h; assay type: functional
[13] = tested on: Saccharomyces cerevisiae; assay: In vitro concentration required to inhibit 80% growth of Saccharomyces cerevisiae strain YEM172 (CDR1 over-expressed) after 48 h; assay type: functional

SMILES	MPC8 [1] [µg/mL]	MPC8 [2] [µg/mL]	other results
COc1ccc(NC(C)c2nc3ccccc3c(=O)n2N2CCN(C)CC2)c(OC)c1 (configuration not stated)	>32	>32	
COc1ccc(N(C(=O)Nc2ccccc2)C(C)c2nc3ccccc3c(=O)n2N2CCN(C)CC2)c(OC)c1 (configuration not stated)	16	16	
COc1ccc(N(C(=O)c2ccc(Cl)cc2)C(C)c2nc3ccccc3c(=O)n2N2CCN(C)CC2)c(OC)c1 (configuration not stated)	>32	4	
CC(c1nc2ccccc2c(=O)n1N1CCN(C)CC1)N(C(=O)Nc1ccc(F)cc1)c1ccc(F)cc1F (configuration not stated)	32	8	
CC(c1nc2ccccc2c(=O)n1N1CCN(C)CC1)N(C(=O)Nc1ccc(F)cc1)c1ccccc1 (configuration not stated)	>32	>32	
COc1ccc(N(C(=O)Nc2ccc(F)cc2)C(C)c2nc3cc(Cl)ccc3c(=O)n2N2CCN(C)CC2)c(OC)c1 (configuration not stated)	0.5	0.12	
COc1ccc(N(C(=O)Nc2ccc(F)cc2)C(C)c2nc3cc(F)c(F)cc3c(=O)n2N2CCN(C)CC2)c(OC)c1 (configuration not stated)	0.5	0.12	
COc1ccc(N(C(=O)Nc2ccc(F)cc2)C(C)c2nc3ccc(Cl)cc3c(=O)n2N2CCN(C)CC2)c(OC)c1 (configuration not stated)	2	0.25	
COc1ccc(N(C(=O)NC(C)C)C(C)c2nc3ccccc3c(=O)n2N2CCN(C)CC2)c(OC)c1 (configuration not stated)	>32	>32	
COc1ccccc1N(C(=O)Nc1ccc(F)cc1)C(C)c1nc2ccccc2c(=O)n1N1CCN(C)CC1 (configuration not stated)	>32	>32	
COc1ccc(N(C(=O)Nc2nc3ccccc3s2)C(C)c2nc3ccccc3c(=O)n2N2CCN(C)CC2)c(OC)c1 (configuration not stated)	16	2	
CCC(=O)Oc1ccc2nc(C(C)N(C(=O)Nc3ccc(F)cc3)c3ccc(OC)cc3OC)n(N3CCN(C)CC3)c(=O)c2c1 (configuration not stated)	4	4	
COc1ccc(N(C(=O)Nc2ccc(F)cc2)C(C)c2nc3ccccc3c(=O)n2N2CCN(C)CC2)c(OC)c1 (configuration not stated)	4	4	
COc1ccc(N(C(=O)Nc2ccc(F)cc2)C(C)c2nc3ccc(O)cc3c(=O)n2N2CCN(C)CC2)c(OC)c1 (configuration not stated)	1	16	
COc1ccc(N(C(=O)Nc2ccc(F)cc2)C(C)c2nc3ccccc3c(=O)n2N2CCN(C)CC2)cc1 (configuration not stated)	32	8	
Cc1ccc(N(C(=O)Nc2ccc(F)cc2)C(C)c2nc3ccccc3c(=O)n2N2CCN(C)CC2)c(C)c1 (configuration not stated)	>32	8	
COc1cc(OC)c(N(C(=O)Nc2ccc(F)cc2)C(C)c2nc3ccccc3c(=O)n2N2CCN(C)CC2)c(OC)c1 (configuration not stated)	>32	>32	
COc1ccc(N(C(=O)Nc2cccc(C#N)c2)C(C)c2nc3ccccc3c(=O)n2N2CCN(C)CC2)c(OC)c1 (configuration not stated)	32	32	
COc1ccc(N(C(=O)Nc2ccc(C)cc2)C(C)c2nc3ccccc3c(=O)n2N2CCN(C)CC2)c(OC)c1 (configuration not stated)	4	16	
COc1ccc(N(C(=O)Nc2ccc(Cl)cc2)C(C)c2nc3ccccc3c(=O)n2N2CCN(C)CC2)c(OC)c1 (configuration not stated)	1	2	
COc1ccc(N(C(=O)c2ccccc2Cl)C(C)c2nc3ccccc3c(=O)n2N2CCN(C)CC2)c(OC)c1 (configuration not stated)	>32	4	

SMILES	MPC8 [1] [µg/mL]	MPC8 [2] [µg/mL]	other results
COc1cc(N(C(=O)Nc2ccc(F)cc2)C(C)c2nc3ccccc3c(=O)n2N2CCN(C)CC2)cc(OC)c1OC (configuration not stated)	>32	8	
COc1ccc(N(C(C)c2nc3ccccc3c(=O)n2N2CCN(C)CC2)S(=O)(=O)c2ccc(Cl)cc2)c(OC)c1 (configuration not stated)	>32	32	
COc1ccc(N(C(=O)Nc2ccc(F)cc2)C(C)c2nc3ccc(C)cc3c(=O)n2N2CCN(C)CC2)c(OC)c1 (configuration not stated)	4	0.5	
COc1ccc(N(C(=O)Nc2ccc(F)cc2)C(C)c2nc3cccc(F)c3c(=O)n2N2CCN(C)CC2)c(OC)c1 (configuration not stated)	8	8	
COc1ccc(N(C(=O)Nc2ccc(F)cc2)C(C)c2nc3ccc(F)cc3c(=O)n2N2CCN(C)CC2)c(OC)c1 (configuration not stated)	2	1	
COc1ccc(N(C(=O)Nc2ccc(F)cc2)C(C)c2nc3cc(F)ccc3c(=O)n2N2CCN(C)CC2)c(OC)c1 (configuration not stated)	1	0.5	
COc1ccc(N(C(=O)Nc2ccc(F)cc2)C(C)c2nc3c(OC)cccc3c(=O)n2N2CCN(C)CC2)c(OC)c1 (configuration not stated)	8	8	
COc1ccc(N(C(=O)Nc2ccc(F)cc2)[C@H](C)c2nc3cc(F)ccc3c(=O)n2N2CCN(C)CC2)c(OC)c1	>32	>32	IC50 [3]: > 32 µg/mL; IC50 [4]: > 32 µg/mL; IC50 [5]: > 32 µg/mL; IC50 [6]: > 32 µg/mL
COc1ccc(N(C(=O)Nc2cccc(Cl)c2)C(C)c2nc3ccccc3c(=O)n2N2CCN(C)CC2)c(OC)c1 (configuration not stated)	4	1	
COc1ccc(N(C(=O)Nc2ccc(F)cc2)C(C)c2nc3ccc(OCC(N)=O)cc3c(=O)n2N2CCN(C)CC2)c(OC)c1 (configuration not stated)	>32	>32	
CC(c1nc2ccccc2c(=O)n1N1CCN(C)CC1)N(C(=O)Nc1ccc(F)cc1)c1ccc(OCC2CC2)cc1OCC1CC1 (configuration not stated)	2	4	MIC [7]: 32 µg/mL (≈ 49.9 µM)
COc1cccc(N(C(=O)Nc2ccc(F)cc2)C(C)c2nc3ccccc3c(=O)n2N2CCN(C)CC2)c1 (configuration not stated)	>32	16	
CC(c1nc2ccccc2c(=O)n1N1CCN(C)CC1)N(C)C(=O)Nc1ccc(F)cc1 (configuration not stated)	>32	>32	
COc1ccc(N(C(=O)NS(=O)(=O)c2ccc(Cl)cc2)C(C)c2nc3ccccc3c(=O)n2N2CCN(C)CC2)c(OC)c1 (configuration not stated)	>32	>32	
COc1ccc(NC(=O)N(c2ccc(OC)cc2OC)C(C)c2nc3ccccc3c(=O)n2N2CCN(C)CC2)cc1 (configuration not stated)	2	16	
COc1ccc(N(C(=O)Oc2ccc(Cl)cc2)C(C)c2nc3ccccc3c(=O)n2N2CCN(C)CC2)c(OC)c1 (configuration not stated)	32	32	
COc1ccc(N(C(=O)Nc2ccccc2Cl)C(C)c2nc3ccccc3c(=O)n2N2CCN(C)CC2)c(OC)c1 (configuration not stated)	>32	>32	
COc1ccc(N(C(=O)Nc2ccc(F)cc2)C(C)c2nc3ccccc3c(=O)n2N2CCN(C)CC2)cc1OC (configuration not stated)	>32	>32	
COc1ccc(N(C(=O)Nc2ccc(F)cc2)[C@@H](C)c2nc3cc(F)ccc3c(=O)n2N2CCN(C)CC2)c(OC)c1	0.5	0.25	IC50 [3]: 32 µg/mL (≈ 55.3 µM); IC50 [4]: 2 µg/mL (≈ 3.46 µM); IC50 [5]: 0.5 µg/mL (≈ 0.864 µM); IC50 [6]: 16 µg/mL (≈ 27.7 µM)
COc1ccc(N(C(=O)Nc2ccc(F)cc2)C(C)c2nc3ccc(OC)cc3c(=O)n2N2CCN(C)CC2)c(OC)c1 (configuration not stated)	2	0.5	
OC(Cn1cncn1)(Cn1cncn1)c1ccc(F)cc1F [FLUCONAZOLE]			MIC [8]: 2 µg/mL (≈ 6.53 µM); MIC [9]: 128 µg/mL (≈ 418 µM); MIC [10]: 0.5 µg/mL (≈ 1.63 µM); MIC [11]: 128 µg/mL (≈ 418 µM); MIC [12]: 8 µg/mL (≈ 26.1 µM); MIC [13]: 128 µg/mL (≈ 418 µM)
